Measured values as given in ChEMBL document CHEMBL4619820, “Development of Novel AKR1C3 Inhibitors as New Potential Treatment for Castration-Resistant Prostate Cancer” (J Med Chem, 2020).

Test: Toxicity in Balb/c nu/nu athymic mouse xenografted with human 22Rv1 cells assessed as effect on lung histology at 100 mg/kg, ip dosed twice per week for 6 weeks by H and E staining dependent light microscopy based histopathological analysis
Assay type: organism-based, CWR22R
Conditions: in vivo, 1008 h
Procedure, shortened: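 Mice carrying 22Rv1 xenografts were dosed intraperitoneally, with vehicle controls n=15 and treated groups n=10. Tissue sections of kidney, liver and lung were stained with hematoxylin and eosin and examined by light microscopy at ×40 magnification for histopathological changes.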

## CCc1cccc(NC(=O)c2cc3cccc(O)c3oc2=N)c1
  Activity: Non-Toxic
